Values after ≈ are worked out from the molar mass of the structure shown. Active and inactive are the calls of the source.
How the values were obtained:
[1] = tested on: MOLT-4; experiment: Cytotoxicity against human MOLT4 cells assessed as cell growth at 8 uM by sulforhodamine B assay relative to control; format: functional; conditions: read-out: Activity
[2] = tested on: SK-MEL-28; experiment: Cytotoxicity against human SK-MEL-28 cells assessed as cell growth at 800 nM by sulforhodamine B assay relative to control; format: functional; conditions: read-out: Activity
[3] = tested on: OVCAR-4; experiment: Cytotoxicity against human OVCAR4 cells by sulforhodamine B assay; format: functional
Method in brief: (§1)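 NCI Developmental Therapeutics Program 60-cell-line human tumor panel screen, run at NCI. A single-concentration pre-screen was followed by a five-concentration dose-response in 10-fold steps. GI50 is the concentration that reduces growth of treated cells to half that of untreated control cells. TGI is the concentration that completely halts growth.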

[4] = tested on: 786-0; experiment: Cytotoxicity against human 786-0 cells assessed as cell growth at 8 uM by sulforhodamine B assay relative to control; format: functional; conditions: read-out: Activity
Method in brief: (§2)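 Run at NCI in the DTP 60-cell-line human tumor panel by standard procedure. Compounds were first screened at a single concentration, then tested at five tenfold-spaced concentrations. GI50 is the concentration reducing treated-cell growth to half that of untreated controls; TGI is the concentration completely halting growth.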

[5] = tested on: IGROV-1; experiment: Cytotoxicity against human IGROV1 cells by sulforhodamine B assay; format: functional; method in brief: as §1
[6] = tested on: Candida albicans; experiment: Antimicrobial activity against Candida albicans ATCC 90028 by CLSI method; format: functional, organism-based
[7] = tested on: K562; experiment: Cytotoxicity against human K562 cells by sulforhodamine B assay; format: functional; method in brief: as §1
[8] = tested on: LOX IMVI; experiment: Cytotoxicity against human LOXIMVI cells assessed as cell growth at 80 uM by sulforhodamine B assay relative to control; format: functional; conditions: read-out: Activity
[9] = tested on: NCI-H23; experiment: Antitumor activity against human NCI-H23 cells xenografted in mouse assessed as tumor cell killing at 4.7 mg/kg, ip qd for 4 days by MTT assay; format: functional, organism-based; design: dose 4.7 mg/kg
Method in brief: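 Hollow-fiber assay in mice. Tumor lines were grown in RPMI-1640 with 10% FBS and 2 mM glutamine. Cells at 2 × 10^6 cells/ml were loaded into 1 mm PVDF fibers (500,000 Da cutoff), heat-sealed at 2 cm and held 24–48 h at 37 °C, 5% CO2 before implantation. Compound was given IP. Fibers were collected the day after the fourth treatment for MTT (OD 540 nm, group means). A ≥50% cut in percent net growth versus vehicle counted as positive.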

[10] = tested on: HOP-92; experiment: Cytotoxicity against human HOP92 cells assessed as cell growth at 8 nM by sulforhodamine B assay relative to control; format: functional; conditions: read-out: Activity
[11] = tested on: EKVX; experiment: Cytotoxicity against human EKVX cells assessed as cell growth at 80 nM by sulforhodamine B assay relative to control; format: functional; conditions: read-out: Activity
[12] = tested on: OVCAR-4; experiment: Cytotoxicity against human OVCAR4 cells assessed as cell growth at 800 nM by sulforhodamine B assay relative to control; format: functional; conditions: read-out: Activity
[13] = tested on: IGROV-1; experiment: Cytotoxicity against human IGROV1 cells assessed as cell growth at 8 nM by sulforhodamine B assay relative to control; format: functional; conditions: read-out: Activity
[14] = tested on: HT-29; experiment: Cytotoxicity against human HT-29 cells assessed as cell growth at 8 nM by sulforhodamine B assay relative to control; format: functional; conditions: read-out: Activity
[15] = tested on: UACC-62; experiment: Cytotoxicity against human UACC62 cells assessed as cell growth at 800 nM by sulforhodamine B assay relative to control; format: functional; conditions: read-out: Activity
[16] = tested on: SR; experiment: Cytotoxicity against human SR cells assessed as cell growth at 800 nM by sulforhodamine B assay relative to control; format: functional; conditions: read-out: Activity
[17] = tested on: UACC-62; experiment: Cytotoxicity against human UACC62 cells assessed as cell growth at 80 nM by sulforhodamine B assay relative to control; format: functional; conditions: read-out: Activity
[18] = tested on: EKVX; experiment: Cytotoxicity against human EKVX cells assessed as cell growth at 8 nM by sulforhodamine B assay relative to control; format: functional; conditions: read-out: Activity
[19] = tested on: UACC-257; experiment: Cytotoxicity against human UACC257 cells assessed as cell growth at 8 nM by sulforhodamine B assay relative to control; format: functional; conditions: read-out: Activity
[20] = tested on: UACC-257; experiment: Cytotoxicity against human UACC257 cells assessed as cell growth at 8 uM by sulforhodamine B assay relative to control; format: functional; conditions: read-out: Activity
[21] = tested on: SK-MEL-2; experiment: Cytotoxicity against human SK-MEL-2 cells assessed as cell growth at 80 nM by sulforhodamine B assay relative to control; format: functional; conditions: read-out: Activity
[22] = tested on: KM12; experiment: Cytotoxicity against human KM12 cells assessed as cell growth at 80 nM by sulforhodamine B assay relative to control; format: functional; conditions: read-out: Activity
[23] = tested on: SNB-75; experiment: Cytotoxicity against human SNB75 cells assessed as cell growth at 80 uM by sulforhodamine B assay relative to control; format: functional; conditions: read-out: Activity
[24] = tested on: HL-60(TB); experiment: Cytotoxicity against human HL-60(TB) cells assessed as cell growth at 800 nM by sulforhodamine B assay relative to control; format: functional; conditions: read-out: Activity
[25] = tested on: LOX IMVI; experiment: Cytotoxicity against human LOXIMVI cells assessed as cell growth at 8 uM by sulforhodamine B assay relative to control; format: functional; conditions: read-out: Activity
[26] = tested on: HCT-116; experiment: Cytotoxicity against human HCT116 cells by sulforhodamine B assay; format: functional
Method in brief: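 Run by the NCI Developmental Therapeutics Program on its 60-line human tumour cell panel using the standard procedure. Compounds went through a single-concentration prescreen first, and those active by NCI criteria went on to a five-concentration growth-inhibition test. GI50 is the concentration that cuts growth of treated cells to half that of untreated control cells.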

[27] = tested on: NCI-H226; experiment: Cytotoxicity against human NCI-H226 cells assessed as cell growth at 800 nM by sulforhodamine B assay relative to control; format: functional; conditions: read-out: Activity
[28] = tested on: UACC-62; experiment: Cytotoxicity against human UACC62 cells assessed as cell growth at 80 uM by sulforhodamine B assay relative to control; format: functional; conditions: read-out: Activity
[29] = tested on: NCI/ADR-RES; experiment: Cytotoxicity against human NCI/ADR-RES cells assessed as cell growth at 8 nM by sulforhodamine B assay relative to control; format: functional; conditions: read-out: Activity
[30] = tested on: KM12; experiment: Cytotoxicity against human KM12 cells by sulforhodamine B assay; format: functional; method in brief: as §1
[31] = tested on: COLO 205; experiment: Cytotoxicity against human COLO205 cells assessed as cell growth at 8 uM by sulforhodamine B assay relative to control; format: functional; conditions: read-out: Activity; method in brief: as §2
[32] = tested on: PC-3; experiment: Cytotoxicity against human PC3 cells assessed as cell growth at 80 nM by sulforhodamine B assay relative to control; format: functional; conditions: read-out: Activity
[33] = tested on: KM12; experiment: Cytotoxicity against human KM12 cells assessed as cell growth at 8 nM by sulforhodamine B assay relative to control; format: functional; conditions: read-out: Activity
[34] = tested on: TK-10; experiment: Cytotoxicity against human TK10 cells assessed as cell growth at 8 nM by sulforhodamine B assay relative to control; format: functional; conditions: read-out: Activity
[35] = tested on: IGROV-1; experiment: Cytotoxicity against human IGROV1 cells assessed as cell growth at 80 uM by sulforhodamine B assay relative to control; format: functional; conditions: read-out: Activity
[36] = tested on: HOP-92; experiment: Cytotoxicity against human HOP92 cells assessed as cell growth at 80 nM by sulforhodamine B assay relative to control; format: functional; conditions: read-out: Activity
[37] = tested on: NCI/ADR-RES; experiment: Cytotoxicity against human NCI/ADR-RES cells by sulforhodamine B assay; format: functional; method in brief: as §1

Molecule C/C=C1\NC(=O)[C@H](Cc2ccccc2)NC(=O)[C@@H](C(C)C)NC(=O)[C@@H]([C@@H](C)CC)NC(=O)[C@H](NC(=O)[C@H](NC(=O)[C@H](CCCNCc2ccc(N3CCOCC3)cc2)NC(=O)[C@H]2CCCN2C(=O)[C@H](NC(=O)[C@@H](NC(=O)[C@@H](NC(=O)[C@H](NC(=O)CCCC(C)C)C(C)C)[C@@H](C)O)C(C)C)C(C)C)[C@@H](C)CC)[C@@H](C)OC(=O)[C@H](C(C)C)NC1=O has a growth at 8 µM [1] of 83%, a growth at 0.8 µM [2] of 98% and a GI50 [3] of 1.23 µM. For the same molecule, the TGI ([3]; read-out: pTGI (converted)) was 2.82 µM, the growth at 8 µM [4] was -88% and the GI50 [5] was 0.813 µM. It also gave a TGI ([5]; read-out: pTGI (converted)) of 2 µM, an IC50 [6] of 5.76 µM and an MFC [6] greater than 20 µM. It also gave an MIC [6] of 20 µM (≈ 33.1 µg/mL), a GI50 [7] of 4.79 µM and a CC50 ([7]; read-out: pLC50 (the source's name) (converted)) greater than 75.9 µM. The TGI ([7]; read-out: pTGI (converted)) was 22.9 µM, the growth at 80 µM [8] was -59% and the Activity [9] was “inactive”. It also gave a growth at 0.008 µM [10] of 81%, a growth at 0.08 µM [11] of 98% and a growth at 0.8 µM [12] of 79%. It also gave a growth at 0.008 µM [13] of 104%, a growth at 0.008 µM [14] of 92% and a growth at 0.8 µM [15] of 100%. The growth at 0.8 µM [16] was 103%, the growth at 0.08 µM [17] was 103% and the growth at 0.008 µM [18] was 102%. For the same molecule, the growth at 0.008 µM [19] was 101%, the growth at 8 µM [20] was -76% and the growth at 0.08 µM [21] was 101%. For the same molecule, the growth at 0.08 µM [22] was 99%, the growth at 80 µM [23] was -7% and the growth at 0.8 µM [24] was 93%. The growth at 8 µM [25] was 20%, the GI50 [26] was 1.55 µM and the LC50 [26] was 6.03 µM. For the same molecule, the TGI ([26]; read-out: pTGI (converted)) was 3.09 µM, the growth at 0.8 µM [27] was 104% and the growth at 80 µM [28] was -81%. The growth at 0.008 µM [29] was 104%, the LC50 [30] was greater than 75.9 µM and the GI50 ([30]; read-out: GI50) was 0.201 µM. The GI50 ([30]; read-out: pGI50 (converted)) was 0.2 µM, the growth at 8 µM [31] was -73% and the growth at 0.08 µM [32] was 97%. It also gave a growth at 0.008 µM [33] of 106%, a growth at 0.008 µM [34] of 118% and a growth at 80 µM [35] of -30%. For the same molecule, the growth at 0.08 µM [36] was 96%, the GI50 [37] was 1.41 µM and the LC50 [37] was 21.4 µM. For the same molecule, the TGI ([37]; read-out: pTGI (converted)) was 3.47 µM.

Source: ChEMBL document CHEMBL1921722, “In vitro and in vivo evaluation of select kahalalide F analogs with antitumor and antifungal activities” (Bioorg Med Chem, 2011)
